Here are results for 98 compounds from ChEMBL document CHEMBL4513216, “Probing the Open Global Health Chemical Diversity Library for Multistage-Active Starting Points for Next-Generation Antimalarials” (ACS Infect Dis, 2020).

The series can be described thus: Toxicity liver stage against HepG2, at 10uM. In kind it is cell-based. Further details: test concentration 10 uM, cell line HepG2-A16-CD81EGFP. As to conditions: human, HepG2-A16-CD81EGFP cells; read-out: INHIBITION
The gist of the method: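 Uninfected HepG2-A16-CD81EGFP cells, 3 × 10^3 per well, 1536-well, plated on prespotted compound at 10 μM final, parasite-free screening media added to match infected plates; puromycin 10 μM positive, DMSO 0.5% negative; run in parallel with 48 h PbLuc assay at 37 °C, 5% CO2; viability by CellTiter-Glo luminescence, normalized to controls.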
`CCOCCCC(=O)NCCC(=O)N1CCN(c2ccccn2)CC1`: the cytotoxicity at 10 µM was -4.76%. For the compound `COCCC(=O)NCCn1nc(C2CCNC2)c2cccnc21` (stereo not drawn), the cytotoxicity at 10 µM is -16.5%. The figure for `CCc1nc(C2CCCN(C(=O)c3cn(C)nc3C)C2)no1` (stereo not drawn) is -14.5%. With `O=C(C1CCC1)N1CCCC1c1nnc2n1CCCCC2` (stereo not drawn), the cytotoxicity at 10 µM was determined as 1.26%. With `NC(=O)c1c(NC(=O)CCCC(=O)O)sc2c1CCc1ccccc1-2` the figure was -1.25%; with `CCCC(C)CN1CCC(n2cc(CCCO)nn2)CC1` (stereo not drawn), 3.22%; with `Cn1cc(NC(=O)c2cccc(Cl)c2)c(=O)n(C)c1=O`, -1.86%. Regarding `CCS(=O)(=O)N1CCN(C(=O)c2cnc3[nH]nc(C)c3c2)CC1`, the cytotoxicity at 10 µM is -5.68%. For `CN(C(=O)c1ccc(Cl)cc1)C1CCN(c2ccccn2)CC1`, the cytotoxicity at 10 µM was -21%. The figure for `Cc1c(C(C)NC(=O)N2CCN(C3CCCC3)CC2)cnn1C` (stereo not drawn) is 3.02%; for `COCCN(Cc1ccoc1)C(=O)c1ccccc1OC` it is 6.28%.

Consider `Cc1nc(NC2CC2)c2c(n1)c(C)nn2C`, for which the cytotoxicity at 10 µM is -3.79%.

For `CN1N=C(C(=O)N2CCCN(c3ncccc3C#N)CC2)CCC1=O`, the cytotoxicity at 10 µM is -1.8%. `Cc1ccc(N2CCN(C(=O)CCc3n[nH]c(C)c3C)CC2=O)cc1`: the cytotoxicity at 10 µM is 4.78%.

As to `CC(=O)N(Cc1noc(C2CC2)n1)C1CCN(Cc2ccccn2)C1` (stereo not drawn), the cytotoxicity at 10 µM was -5.72%.

Take `CC(C)c1noc(CCCC(=O)N2CCC(Cc3cccnc3)CC2)n1`: the cytotoxicity at 10 µM was -5.43%. Take `CC(C)CN1CC2(CCN(C(=O)c3cn4cccnc4n3)CC2)CC1=O`: the cytotoxicity at 10 µM is -6.84%. With `O=C(CN1C(=O)CCC1=O)NCC1(O)CCc2ccccc21` (stereo not drawn) the figure was -15.7%; with `Cc1cc(C(=O)N2CCCC(N3CCCCCC3)C2)nn1C(C)(C)C` (stereo not drawn), -4.4%; with `O=C1C[C@H]2[C@@H](CCN2C(=O)c2ccc[nH]2)N1CCN1CCCC1`, -4.28%. With `CC(=O)N1CCn2c(-c3cccc(F)c3)cnc2C12CCNCC2`, the cytotoxicity at 10 µM amounted to 4.98%. Take `CC(C)(C)c1cn(C[C@H]2CC3CCN2C[C@@H]3C(=O)N2CCOCC2)nn1` (stereo partly drawn): the cytotoxicity at 10 µM was -3.37%. With `Cn1cc(-c2nc(C3CCN(S(C)(=O)=O)CC3)cc3c2ncn3C)cn1` the figure was 1.39%; with `Cc1ccc2c(n1)N(CCn1cccn1)CCN(CC1CC1)C2`, 8.83%. As for `COc1ccc(CNc2nc(N3CCOCC3)ns2)cc1`, the cytotoxicity at 10 µM is -4.77%.

Regarding `CC1CCN(Cc2cc(=O)[nH]c(=O)[nH]2)CC1`, the cytotoxicity at 10 µM is 9.95%. For the compound `COCC1COCCC12CCN(Cc1cccs1)CC2` (stereo not drawn), the cytotoxicity at 10 µM was 6.13%. Take `CC(C)(C)C(=O)N1CCC(c2noc(C3CCC(=O)N3)n2)CC1` (stereo not drawn): the cytotoxicity at 10 µM was -3.06%. With `Cc1cc(N2CCC3(CCCN(CCO)C3=O)C2)nc2ccccc12` (stereo not drawn) the figure was 3.69%; with `Cc1nc(CN2CCCN(C(=O)c3c(C)oc(C)c3C)CC2)cs1`, -14%.

On to `CCc1nc(CNCCn2cc(C)cn2)no1`, for which the cytotoxicity at 10 µM is -4.32%. The figure for `O[C@@H]1CN(c2noc(C3CC3)n2)CC[C@H]1c1ccc2ccccc2c1` is 5.11%; for `CN1C(=O)C2(CCN(c3ncccc3C(=O)O)CC2)c2ccccc21` it is -2.25%; for `CC(=O)N1CCC2(CCCN(Cc3ccc(Cl)c(C(F)(F)F)c3)C2)C1` (stereo not drawn) it is 3.22%. Take `N#Cc1cc2c(nc1O)CCCCC2`: the cytotoxicity at 10 µM is -6.88%.

Take `Cc1noc(C)c1CN1CCC[C@]2(C[C@@H](Oc3ccccn3)CO2)C1`: the cytotoxicity at 10 µM was -67.1%. With `Fc1cnc(N2CCCC3(CN(Cc4ccccc4)CCO3)C2)nc1` (stereo not drawn) the figure was 12.4%. `CNS(=O)(=O)CCCNC(C)(C)c1nc(C)cs1`: the cytotoxicity at 10 µM was found to be 11.1%. For the compound `CNS(=O)(=O)c1ccc(C(=O)N2CCCC2c2ccccc2)o1` (stereo not drawn), the cytotoxicity at 10 µM is -7.67%. Consider `Cc1nc(N)c2ccc(C3CCCCN3)nc2n1` (stereo not drawn), for which the cytotoxicity at 10 µM is -0.05%. As for `Cc1ccc(C(=O)N2CCN(C(=O)Nc3ccccn3)CC2)o1`, the cytotoxicity at 10 µM worked out at 2.14%. The figure for `CC1(Cc2ccc3c(c2)OCO3)CCCN(S(=O)(=O)N2CCCC2)C1` (stereo not drawn) is -0.788%; for `CCN(Cc1noc(C)n1)C(=O)CCc1scnc1C` it is 2.13%; for `CN(Cc1cnccn1)CC1CCOc2ccccc2C1` (stereo not drawn) it is -3.75%. Take `CN(C)C(=O)N1CCC2(CCCN(c3ncccn3)C2)C1` (stereo not drawn): the cytotoxicity at 10 µM is 4.82%. With `Cc1cnn(C2CN(CC(=O)NCC3(c4ccccc4)CCC3)C2)c1`, the cytotoxicity at 10 µM is -4.2%. Regarding `CC(C)OCCCNC(=O)CC1(Cn2cnnn2)CCCCC1`, the cytotoxicity at 10 µM worked out at 9.18%.

`CC(C)Cn1c(=O)n(CCn2cc(Cl)cn2)c2cc(C(=O)O)cnc21`: the cytotoxicity at 10 µM was 3.72%.

Regarding `CCC(CC)c1cc(CNC(=O)N2CCCN(C(C)=O)CC2)on1`, the cytotoxicity at 10 µM was -7.55%. In the case of `O=C(CCNS(=O)(=O)c1ccc(F)c(F)c1)NCc1ccoc1`, the cytotoxicity at 10 µM amounted to 11.2%. The figure for `O=C(N1CCOCC1)[C@@]12CCO[C@@H]1CCN(C1CCOCC1)C2` is 5.83%. Take `CN1CCNC(Cc2ccc(-c3ccncc3)cc2)C1=O` (stereo not drawn): the cytotoxicity at 10 µM was -25.8%. The figure for `Cc1nc(CCN)cc(N2CCCN(C(=O)c3ccco3)CC2)n1` is 1.24%. For the compound `Cc1nccc(N2CCCC(C)(C(=O)NC3CCCC3)C2)n1` (stereo not drawn), the cytotoxicity at 10 µM is -18.6%. With `CCS(=O)(=O)CCNC(=O)c1cc2n(n1)CCCO2` the figure was -8.81%. For the compound `CNS(=O)(=O)CCNC(=O)c1coc(COc2ccc(F)cc2)n1`, the cytotoxicity at 10 µM worked out at 0.975%.

For the compound `CC(C)n1nc2c(cc1=O)CN(c1ncnc3ccsc13)CC2`, the cytotoxicity at 10 µM is 60.6%.

Regarding `COCCOc1ccc(F)cc1NCc1nc2ccccc2n1C`, the cytotoxicity at 10 µM worked out at 6.29%. With `CN(C)C1CCN(C(=O)c2ccc(Cn3ccccc3=O)o2)CC1` the figure was -2.11%; with `O=C(Nc1nncs1)N1CCC(CCO)CC1`, -2.48%; with `CC(C)c1cc(C(=O)N(c2ccc(F)cn2)C2CCOCC2)nn1C`, -4.65%.

As for `O=C(NCCNC(=O)C1Cc2cc(F)ccc2O1)C1CCCCC1` (stereo not drawn), the cytotoxicity at 10 µM turned out to be 4.07%. As for `Cc1cccc(C(=O)N2CC(=O)N(c3ccccc3Cl)CC2C)n1` (stereo not drawn), the cytotoxicity at 10 µM is -7.25%. The figure for `NCCCNS(=O)(=O)Cc1ccc(Br)cc1` is -0.447%.

On to `COc1ccnc(N2CCN(C(=O)c3csnn3)CC2)n1`, for which the cytotoxicity at 10 µM was -0.581%. The figure for `COCC[C@]1(O)CCN(C(=O)CCc2cnn(C)c2)C[C@H]1C` is 1.72%.

As to `Cn1cnc2c1C(COCC1CCOCC1)CN(C(=O)c1ccco1)C2` (stereo not drawn), the cytotoxicity at 10 µM was -75.5%. In the case of `CC(=O)N1CC[C@H](c2nnc(Cc3c[nH]c4ccccc34)o2)C1`, the cytotoxicity at 10 µM is 8.12%. In the case of `CCN(C(=O)Cc1ccc(NC(=O)NC2CC2)cc1)c1ccccc1`, the cytotoxicity at 10 µM turned out to be 7.84%. The figure for `CN(C)C(C(=O)Nc1nccs1)c1c(F)cccc1Cl` (stereo not drawn) is -44.4%; for `O=c1[nH]c(C2CCOC2)nc2ccc(Cl)cc12` (stereo not drawn) it is -12%.

Consider `Cc1nc(NC(=O)CN2C(=O)c3ccccc3NC2C(C)C)sc1C` (stereo not drawn), for which the cytotoxicity at 10 µM came out at 0.585%.

Regarding `COCCNc1ncc(-c2cc(C)no2)c(-c2ccco2)n1`, the cytotoxicity at 10 µM was determined as 13.4%. For `COc1nccnc1N1CCC2(CCCN(C(C)C)C2=O)C1` (stereo not drawn), the cytotoxicity at 10 µM is 2.57%.

With `COc1ccnc(N2CCN(C(=O)CN3CCOCC3)CC2)n1`, the cytotoxicity at 10 µM is -0.819%. In the case of `O=C(Nc1cnccn1)[C@@H]1COC[C@H]2CN(c3ncc(F)cn3)C[C@H]21`, the cytotoxicity at 10 µM is -11.7%. Regarding `COCC(=O)N1CCCn2c(CN3CCOCC3)nnc2C1`, the cytotoxicity at 10 µM was -131%. The figure for `CCCn1nc(C(=O)NCc2nnc3n2CCC3)ccc1=O` is -3.18%. As for `O=c1[nH]c2nc(N3CCCC3)ncc2c(=O)n1-c1cccc(F)c1`, the cytotoxicity at 10 µM is 8.24%. With `COCCn1cnnc1CN(C)c1nc(N)nc2c1CCCC2`, the cytotoxicity at 10 µM was -6.98%. With `Cc1ccsc1C(Cc1ccccc1)NC(=O)CSCC(N)=O` (stereo not drawn) the figure was 8.13%; with `Cc1cc(C2CCCCN2C(=O)c2cccn2C)nc2nccn12` (stereo not drawn), -17.6%; with `O=C1CN(CC2CC2)Cc2nc(NCc3ccccc3)sc21`, -12.3%. As for `CC(C)CS(=O)(=O)Nc1ccc2c(c1)OCC(C)(C)C(=O)N2C`, the cytotoxicity at 10 µM was -0.123%. For the compound `Cc1cc(CNC(=O)NCc2cccs2)ccc1S(C)(=O)=O`, the cytotoxicity at 10 µM is -6.97%. For `COc1ccc2[nH]cc(-c3ccnc(N4CCC(C)CC4)n3)c2c1`, the cytotoxicity at 10 µM was -7.3%. With `O=C(Cc1n[nH]c(-c2cncc(Br)c2)n1)NCc1ccncc1` the figure was -6.3%; with `CCN(c1ccsc1C(=O)N1CCCCC1)S(=O)(=O)c1ccccc1`, 9.78%.

For `Cc1cc(-c2cnn(CCNC(=O)c3cccnc3)c2C2CC2)on1`, the cytotoxicity at 10 µM is 0.565%.

Regarding `O=C(CCNc1ncccn1)N1CCCC(n2cccn2)C1` (stereo not drawn), the cytotoxicity at 10 µM was determined as 0.2%. With `CC(C)Cc1nc(CS(C)(=O)=O)n(-c2ccccn2)n1` the figure was 1.66%; with `CCN1CCC(CNC(=O)Nc2cccnc2OC)CC1`, -0.523%; with `Cn1ncc2c(NCCCOc3cccnc3)nc(C3CCCC3)nc21`, 2.94%.

Regarding `Cc1ccccc1C(C)NC(=O)CN1CCN(Cc2ccc(Br)s2)CC1` (stereo not drawn), the cytotoxicity at 10 µM was 22.9%. For `CCN(Cc1cccc(C(N)=O)c1)c1ccccc1`, the cytotoxicity at 10 µM was 2.91%.

Take `Cc1ccc(NC(=O)N2CCCC(O)C2)c(Br)c1` (stereo not drawn): the cytotoxicity at 10 µM turned out to be 7.72%. With `CCc1c(C)nc(-n2nc(-c3cccs3)cc2N)[nH]c1=O` the figure was -4.47%; with `Cc1noc(C)c1S(=O)(=O)NC(=O)COc1ccc(C(C)C)cc1`, 2.1%.
